What was measured:
Format in all cases: functional
MDA-MB-468 = assay: Cytotoxicity against human MDA-MB-468 cells
In short: (§1)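 Five-dose in vitro screen on the full sixty human tumour cell line panel. Three response parameters derived per cell line: GI50, TGI and LC50, given in μM.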

SW-620 = assay: Cytotoxicity against human SW620 cells; in short: as §1
CCRF-CEM = assay: Cytotoxicity against human CCRF-CEM cells
Malme-3M [1] = assay: Cytotoxicity against human MALME-3M cells assessed as growth inhibition at 10 uM; details: read-out: GI
K562 = assay: Cytotoxicity against human K562 cells
SF-268 = assay: Cytotoxicity against human SF268 cells; in short: as §1
UO-31 = assay: Cytotoxicity against human UO31 cells
In short: (§2)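 Five-dose in vitro screen across the full sixty-cell human tumour line panel. Three response parameters were derived from the dose-response data: GI50, TGI and LC50, expressed in μM/l.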

IGROV-1 = assay: Cytotoxicity against human IGROV1 cells
Malme-3M [2] = assay: Cytotoxicity against human MALME-3M cells
[3] = Cytotoxicity against human EKVX cells
NCI-H460 = assay: Cytotoxicity against human NCI-H460 cells; in short: as §1
HOP-62 = assay: Cytotoxicity against human HOP62 cells
U-251 = assay: Cytotoxicity against human U251 cells; in short: as §2
MCF7 = assay: Cytotoxicity against human MCF7 cells; in short: as §1
HOP-92 = assay: Cytotoxicity against human HOP92 cells assessed as growth inhibition at 10 uM; details: read-out: GI
BT-549 = assay: Cytotoxicity against human BT549 cells
T47D = assay: Cytotoxicity against human T47D cells; in short: as §1
MOLT-4 = assay: Cytotoxicity against human MOLT4 cells; in short: as §1
UACC-62 = assay: Cytotoxicity against human UACC62 cells assessed as growth inhibition at 10 uM; details: read-out: GI
In short: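 Single-dose screen in a sixty-cell human tumour line panel; percent growth of treated cells relative to untreated was read and reported as percentage growth inhibition, shown as a mean graph. Compounds meeting the threshold inhibition criteria went on to five-dose testing.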

OVCAR-5 = assay: Cytotoxicity against human OVCAR5 cells; in short: as §1
[4] = read-out: LC50 (the source's name)

In the case of N#Cc1c(-c2ccccc2)nc(SCC2CO2)nc1N1CCOCC1 (stereo not drawn), the TGI (MDA-MB-468) was > 100 µM, the CC50 (MDA-MB-468; [4]) was > 100 µM and the GI50 (SW-620) was 25 µM. The TGI (SW-620) was > 100 µM, the CC50 (SW-620; [4]) was > 100 µM and the GI50 (CCRF-CEM) was > 100 µM. The TGI (CCRF-CEM) was > 100 µM, the CC50 (CCRF-CEM; [4]) was > 100 µM and the inhibition of growth at 10 µM (Malme-3M [1]) was 74.3%. For the same molecule, the GI50 (K562) was > 100 µM, the TGI (K562) was > 100 µM and the CC50 (K562; [4]) was > 100 µM. For the same molecule, the GI50 (SF-268) was 13 µM, the TGI (SF-268) was > 100 µM and the CC50 (SF-268; [4]) was > 100 µM. The GI50 (UO-31) was 7.57 µM, the TGI (UO-31) was > 100 µM and the CC50 (UO-31; [4]) was > 100 µM. The GI50 (IGROV-1) was 1.79 µM, the TGI (IGROV-1) was 23.3 µM and the CC50 (IGROV-1; [4]) was > 100 µM. For the same molecule, the GI50 (Malme-3M [2]) was 2.56 µM, the TGI (Malme-3M [2]) was > 100 µM and the CC50 (Malme-3M [2]; [4]) was > 100 µM. For the same molecule, the GI50 [3] was 3.65 µM, the TGI [3] was > 100 µM and the CC50 [3, 4] was > 100 µM. For the same molecule, the GI50 (NCI-H460) was 10.3 µM, the TGI (NCI-H460) was > 100 µM and the CC50 (NCI-H460; [4]) was > 100 µM. The GI50 (HOP-62) was 4.34 µM, the TGI (HOP-62) was 75.3 µM and the CC50 (HOP-62; [4]) was > 100 µM. For the same molecule, the GI50 (U-251) was 22.1 µM, the TGI (U-251) was > 100 µM and the CC50 (U-251; [4]) was > 100 µM. The GI50 (MCF7) was 3.92 µM, the TGI (MCF7) was > 100 µM and the CC50 (MCF7; [4]) was > 100 µM. For the same molecule, the inhibition of growth at 10 µM (HOP-92) was 81.7%, the GI50 (BT-549) was 3.22 µM and the TGI (BT-549) was > 100 µM. For the same molecule, the CC50 (BT-549; [4]) was > 100 µM, the GI50 (T47D) was 3.59 µM and the TGI (T47D) was 22.5 µM. For the same molecule, the CC50 (T47D; [4]) was > 100 µM, the GI50 (MOLT-4) was 28.9 µM and the TGI (MOLT-4) was > 100 µM. For the same molecule, the CC50 (MOLT-4; [4]) was > 100 µM, the inhibition of growth at 10 µM (UACC-62) was 48.1% and the GI50 (OVCAR-5) was 1.7 µM. For the same molecule, the TGI (OVCAR-5) was > 100 µM and the CC50 (OVCAR-5; [4]) was > 100 µM.

— ChEMBL document CHEMBL2413060, “Synthesis, biological evaluation and molecular docking studies of some pyrimidine derivatives” (2013)
